# Residues, ends and D or L forms follow the SMILES beside them.
# Key:
# Cryptococcus neoformans [1] = assay: Antifungal activity against Cryptococcus neoformans ATCC 32264 assessed as inhibition of fungal growth at 200 uM after 48 hrs by microbroth dilution method; type: functional; details: ATCC 32264, 48 h
# Procedure, shortened: (§1)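 Cryptococcus run by CLSI M-27 A2 microbroth dilution in RPMI-1640. Peptide was diluted from DMSO stock to final 200, 100, 50, 25, 12.5, 6.25 and 3.125 µM. Inoculum was 1–5 × 10^3 CFU/ml from 24 h, 35 °C Sabouraud-chloramphenicol slants. Incubation was 48 h at 35 °C, moist and dark. % inhibition was taken from OD405 against a DMSO-containing growth control. Amphotericin B served as the positive control; tests in duplicate.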
# Cryptococcus neoformans [2] = assay: Antifungal activity against Cryptococcus neoformans ATCC 32264 assessed as inhibition of fungal growth at 100 uM after 48 hrs by microbroth dilution method; type: functional; details: ATCC 32264, 48 h; procedure, shortened: as §1
# Cryptococcus neoformans [3] = assay: Antifungal activity against Cryptococcus neoformans ATCC 32264 assessed as inhibition of fungal growth at 50 uM after 48 hrs by microbroth dilution method; type: functional; details: ATCC 32264, 48 h; procedure, shortened: as §1
# Cryptococcus neoformans [4] = assay: Antifungal activity against Cryptococcus neoformans ATCC 32264 assessed as inhibition of fungal growth at 25 uM after 48 hrs by microbroth dilution method; type: functional; details: ATCC 32264, 48 h; procedure, shortened: as §1
# Cryptococcus neoformans [5] = assay: Antifungal activity against Cryptococcus neoformans ATCC 32264 assessed as inhibition of fungal growth at 12.5 uM after 48 hrs by microbroth dilution method; type: functional; details: ATCC 32264, 48 h; procedure, shortened: as §1
# Cryptococcus neoformans [6] = assay: Antifungal activity against Cryptococcus neoformans ATCC 32264 assessed as inhibition of fungal growth at 6.25 uM after 48 hrs by microbroth dilution method; type: functional; details: ATCC 32264, 48 h; procedure, shortened: as §1
# Cryptococcus neoformans [7] = assay: Antifungal activity against Cryptococcus neoformans ATCC 32264 assessed as inhibition of fungal growth at 3.125 uM after 48 hrs by microbroth dilution method; type: functional; details: ATCC 32264, 48 h; procedure, shortened: as §1
# Candida albicans [8] = assay: Antifungal activity against Candida albicans ATCC 10231 assessed as inhibition of fungal growth at 200 uM after 24 hrs by microbroth dilution method; type: functional; details: ATCC 10231, 24 h
# Procedure, shortened: (§2)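 CLSI M-27 A2 broth microdilution in RPMI-1640. Peptides were taken from DMSO stocks to final 200–3.125 µM (twofold series). Inoculum was 1–5 × 10^3 CFU/ml from 24 h Sabouraud-chloramphenicol slant cultures at 35 °C. Plates were incubated 24 h at 35 °C in a moist dark chamber. OD405 was read, and % inhibition was taken against a DMSO-matched growth control. Amphotericin B served as the positive control; duplicates.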
# Candida albicans [9] = assay: Antifungal activity against Candida albicans ATCC 10231 assessed as inhibition of fungal growth at 100 uM after 24 hrs by microbroth dilution method; type: functional; details: ATCC 10231, 24 h; procedure, shortened: as §2
# Candida albicans [10] = assay: Antifungal activity against Candida albicans ATCC 10231 assessed as inhibition of fungal growth at 50 uM after 24 hrs by microbroth dilution method; type: functional; details: ATCC 10231, 24 h; procedure, shortened: as §2
# Candida albicans [11] = assay: Antifungal activity against Candida albicans ATCC 10231 assessed as inhibition of fungal growth at 25 uM after 24 hrs by microbroth dilution method; type: functional; details: ATCC 10231, 24 h; procedure, shortened: as §2
# Candida albicans [12] = assay: Antifungal activity against Candida albicans ATCC 10231 assessed as inhibition of fungal growth at 12.5 uM after 24 hrs by microbroth dilution method; type: functional; details: ATCC 10231, 24 h; procedure, shortened: as §2
# Cryptococcus neoformans [13] = assay: Antifungal activity against Cryptococcus neoformans ATCC 32264 assessed as inhibition of fungal growth after 48 hrs by microbroth dilution method; type: functional; details: ATCC 32264, 48 h; for MIC: read-out: MIC100; procedure, shortened: as §1
# Candida albicans [14] = assay: Antifungal activity against Candida albicans ATCC 10231 assessed as inhibition of fungal growth after 24 hrs by microbroth dilution method; type: functional; details: ATCC 10231, 24 h; for MIC: read-out: MIC100; procedure, shortened: as §2
# [15] = Toxicity in Poecilia reticulata assessed as mortality at 22.8 ug/ml after 24 hrs; type: organism-based; details: in vivo, read-out: Activity
# Procedure, shortened: (§3)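 Acute toxicity in guppy (P. reticulata): 10 fish per concentration held in jars with the test solution for 96 h. Peptide added from aqueous stock diluted in DMSO to the final concentration. Dead fish counted and removed every 24 h, and condition noted. Percent mortality recorded at 96 h. Two experiments, each in triplicate.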
# [16] = Toxicity in Poecilia reticulata assessed as mortality at 22.8 ug/ml after 48 hrs; type: organism-based; details: in vivo, read-out: Activity; procedure, shortened: as §3
# [17] = Toxicity in Poecilia reticulata assessed as mortality at 22.8 ug/ml after 72 hrs; type: organism-based; details: in vivo, read-out: Activity; procedure, shortened: as §3
# [18] = Toxicity in Poecilia reticulata assessed as mortality at 22.8 ug/ml after 96 hrs; type: organism-based; details: in vivo, read-out: Activity; procedure, shortened: as §3
# [19] = Toxicity in Poecilia reticulata assessed as mortality at 16.4 ug/ml after 72 hrs; type: organism-based; details: in vivo, read-out: Activity; procedure, shortened: as §3
# [20] = Toxicity in Poecilia reticulata assessed as mortality at 16.4 ug/ml after 24 hrs; type: organism-based; details: in vivo, read-out: Activity; procedure, shortened: as §3
# [21] = Toxicity in Poecilia reticulata assessed as mortality at 16.4 ug/ml after 48 hrs; type: organism-based; details: in vivo, read-out: Activity; procedure, shortened: as §3
# [22] = Toxicity in Poecilia reticulata assessed as mortality at 16.4 ug/ml after 96 hrs; type: organism-based; details: in vivo, read-out: Activity; procedure, shortened: as §3
# [23] = Toxicity in Poecilia reticulata assessed as mortality at 13.6 ug/ml after 24 hrs; type: organism-based; details: in vivo, read-out: Activity; procedure, shortened: as §3
# [24] = Toxicity in Poecilia reticulata assessed as mortality at 13.6 ug/ml after 48 hrs; type: organism-based; details: in vivo, read-out: Activity; procedure, shortened: as §3
# [25] = Toxicity in Poecilia reticulata assessed as mortality at 13.6 ug/ml after 72 hrs; type: organism-based; details: in vivo, read-out: Activity; procedure, shortened: as §3
# [26] = Toxicity in Poecilia reticulata assessed as mortality at 13.6 ug/ml after 96 hrs; type: organism-based; details: in vivo, read-out: Activity; procedure, shortened: as §3
Molecule,inhibition at 200 µM (Cryptococcus neoformans [1]) [%],inhibition at 100 µM (Cryptococcus neoformans [2]) [%],inhibition at 50 µM (Cryptococcus neoformans [3]) [%],inhibition at 25 µM (Cryptococcus neoformans [4]) [%],inhibition at 12.5 µM (Cryptococcus neoformans [5]) [%],inhibition at 6.25 µM (Cryptococcus neoformans [6]) [%],inhibition at 3.125 µM (Cryptococcus neoformans [7]) [%],inhibition at 200 µM (Candida albicans [8]) [%],inhibition at 100 µM (Candida albicans [9]) [%],inhibition at 50 µM (Candida albicans [10]) [%],inhibition at 25 µM (Candida albicans [11]) [%],inhibition at 12.5 µM (Candida albicans [12]) [%],other results
CC[C@H](C)[C@H](NC(=O)[C@H](C)NC(=O)[C@@H](N)CCCNC(=N)N)C(=O)N[C@@H](CCCCN)C(N)=O (H-RAIK-NH2),34.6,29.1,0,0,0,0,0,,,,,,
CC[C@H](C)[C@H](NC(=O)[C@@H](N)CCCCN)C(=O)N[C@@H](CCC(N)=O)C(=O)N[C@@H](CCCNC(=N)N)C(N)=O (H-KIQR-NH2),47.6,44.1,30.9,26.9,25.1,21.2,20.9,,,,,,
C[C@H](NC(=O)[C@H](C)NC(=O)[C@@H](N)CCCNC(=N)N)C(=O)N[C@@H](CCCCN)C(N)=O (H-RAAK-NH2),78.6,69.7,67.5,39.1,26.3,14.1,0,,,,,,
CC[C@H](C)[C@H](NC(=O)[C@H](CCC(N)=O)NC(=O)[C@@H](N)CCCNC(=N)N)C(=O)N[C@@H](CCCNC(=N)N)C(N)=O (H-RQIR-NH2),65.7,40.2,18.8,19.3,3.34,0,0,,,,,,
H-NRRMKWKK-NH2,63.6,34.8,23.3,6.71,6.64,,,11,4.59,0,0,0,
CC[C@H](C)[C@H](NC(=O)[C@H](CCC(N)=O)NC(=O)[C@@H](N)CCCCN)C(=O)N[C@@H](CCCCN)C(N)=O (H-KQIK-NH2),3.72,0,0,0,0,0,0,,,,,,
CC[C@H](C)[C@H](NC(=O)[C@H](CCC(N)=O)NC(=O)[C@@H](N)CCCNC(=N)N)C(=O)N[C@@H](CCCCN)C(N)=O (H-RQIK-NH2),55.4,36.6,18.4,17.5,11.2,19.9,12.2,,,,,,
C[C@H](N)C(=O)N[C@@H](C)C(=O)N[C@@H](C)C(=O)N[C@@H](C)C(N)=O (H-AAAA-NH2),25,24.6,17.3,20.4,11.8,12.4,5.93,,,,,,
C[C@@H]1[C@H](O)[C@@H](C)/C=C/C=C/C=C/C=C/C=C/C=C/C=C/[C@H](O[C@@H]2O[C@H](C)[C@@H](O)[C@H](N)[C@@H]2O)C[C@@H]2O[C@](O)(C[C@@H](O)C[C@@H](O)[C@H](O)CC[C@@H](O)C[C@@H](O)CC(=O)O[C@H]1C)C[C@H](O)[C@H]2C(=O)O [AMPHOTERICIN B],100,100,100,100,100,100,100,100,100,100,100,100,
H-RQWKKWWQWRR-NH2,100,100,100,100,66.2,,,100,100,100,67.9,35.7,"MIC50 (Cryptococcus neoformans [13]): ≤ 12.5 µM; MIC (Cryptococcus neoformans [13]): 25 µM; MIC50 (Candida albicans [14]): ≤ 25 µM; MIC (Candida albicans [14]): 50 µM; mortality at 24 h, 22.8 ug/ml [15]: 0%; mortality at 48 h, 22.8 ug/ml [16]: 0%; mortality at 72 h, 22.8 ug/ml [17]: 0%; mortality at 96 h, 22.8 ug/ml [18]: 0%"
C[C@H](NC(=O)[C@H](C)NC(=O)[C@H](C)NC(=O)[C@@H](N)CCCNC(=N)N)C(N)=O (H-RAAA-NH2),38.4,8.45,8.43,8.9,6.08,4.96,0,,,,,,
C[C@H](N)C(=O)N[C@@H](C)C(=O)N[C@@H](C)C(=O)N[C@@H](CCCCN)C(N)=O (H-AAAK-NH2),70.6,62,57.9,43,31.1,0,0,,,,,,
C[C@H](NC(=O)[C@H](CCC(N)=O)NC(=O)[C@@H](N)CCCNC(=N)N)C(=O)N[C@@H](CCCCN)C(N)=O (H-RQAK-NH2),0,0,0,0,0,0,0,,,,,,
CC(=O)N1CCN(c2ccc(OCC3COC(Cn4ccnc4)(c4ccc(Cl)cc4Cl)O3)cc2)CC1 (stereo unspecified) [KETOCONAZOLE],100,100,100,100,100,100,100,100,100,100,100,100,
H-RQIRRWWQW-NH2,100,100,100,100,83.3,,,100,100,100,50.7,19.1,"MIC50 (Cryptococcus neoformans [13]): ≤ 12.5 µM; MIC80 (Cryptococcus neoformans [13]): ≤ 12.5 µM; MIC (Cryptococcus neoformans [13]): 25 µM; MIC50 (Candida albicans [14]): ≤ 25 µM; MIC (Candida albicans [14]): 50 µM; mortality at 72 h, 16.4 ug/ml [19]: 0%; mortality at 24 h, 16.4 ug/ml [20]: 0%; mortality at 48 h, 16.4 ug/ml [21]: 0%; mortality at 96 h, 16.4 ug/ml [22]: 0%"
CC[C@H](C)[C@H](NC(=O)[C@@H](NC(=O)[C@@H](N)CCCNC(=N)N)[C@@H](C)CC)C(=O)N[C@@H](CCCCN)C(N)=O (H-RIIK-NH2),42,39.7,11.5,20.9,12.6,14.5,8.74,,,,,,
H-RQIRRWWQWRR-NH2,100,100,100,100,51.2,,,100,100,100,46.6,22.9,"MIC50 (Cryptococcus neoformans [13]): ≤ 12.5 µM; MIC (Cryptococcus neoformans [13]): 25 µM; MIC50 (Candida albicans [14]): ≤ 25 µM; MIC (Candida albicans [14]): 50 µM; mortality at 24 h, 13.6 ug/ml [23]: 0%; mortality at 48 h, 13.6 ug/ml [24]: 0%; mortality at 72 h, 13.6 ug/ml [25]: 0%; mortality at 96 h, 13.6 ug/ml [26]: 0%"

# — ChEMBL document CHEMBL1157699, “New small-size peptides possessing antifungal activity” (Bioorg Med Chem, 2010)
